By pIC50 is commonly meant the IC50 on a negative log10 scale, so that one unit is a factor of ten.

Assay type in all cases: functional, cell-based
The subject of one assay is MDA-MB-435. Description: Cytotoxicity against human MDA-MB-435 cells after 72 hrs by cell proliferation assay. The settings on record: for IC50: mda-mb-435. A digest of the protocol: (§1)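 Cells from ATCC grown at 37 °C, 5% CO2 in RPMI 1640 with 10% FBS, penicillin 100 units/mL, streptomycin 100 μg/mL. Log-phase cells trypsinized, washed twice, seeded at 5000/well, left overnight. DMSO-dissolved samples tested at 20, 4, 0.8, 0.16, 0.032 μM (final DMSO 0.5%) for 72 h at 37 °C. Viable cells read by MTS-type absorbance assay; IC50 relative to DMSO control.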

A further assay concerns MDA-MB-231. Briefly: Cytotoxicity against human MDA-MB-231 cells after 72 hrs by cell proliferation assay. A digest of the protocol: as §1
The nature of assay [1]: Cytotoxicity against human OVCAR3 cells after 72 hrs by cell proliferation assay. As to conditions: ovcar-3; call rule not given here. The method in brief:
as §1

pIC50: −log10 of the molar value.

`C[C@]12C(=O)OC[C@@]3(CC[C@@H]1O)[C@@H]1CC(=O)c4ccoc4[C@@H]1C[C@@H](O)[C@H]32`: the IC50 entry (in the assay on MDA-MB-435; with MDA-MB-231; in assay [1]) was “Not Active” in each case.

For the molecule `C[C@@]12C(=O)CC[C@]3(C)[C@@H]4CC[C@@]5(C)[C@@H](O)CO[C@H]5C4=C[C@@H](OC1=O)[C@@H]23`, the IC50 result (with MDA-MB-435; with MDA-MB-231; in assay [1]) was “Not Active” in each case.

For the molecule `COc1cc2c(c3occc13)[C@@H](O)[C@H]1OC(=O)[C@]3(C)[C@H]1[C@]21CCC3(O)OC1`, the IC50 entry (with MDA-MB-435; with MDA-MB-231; in assay [1]) was “Not Active” throughout.

On to `CO[C@@]12OC[C@@H](O)[C@]1(C)CC[C@@H]1C2=C[C@H]2OC(=O)[C@]3(C)[C@H]2[C@]12CCC3(O)OC2`, for which the pIC50 with MDA-MB-435 (Homo sapiens, MDA-MB-435, 72 h, read-out: IC50) was 5.15. Besides, the IC50 result (in the assay on MDA-MB-231; in assay [1]) was “Not Active” in each case.

In the case of `C[C@]12C(=O)O[C@@H]3Cc4c(cc(O)c5ccoc45)[C@@]4(CCC1(O)OC4)[C@@H]32`, the IC50 entry (in the assay on MDA-MB-435; with MDA-MB-231; in assay [1]) was “Not Active” throughout.

(Values after ChEMBL document CHEMBL3739298, “(9βH)-Pimaranes and Derivatives from the Tuber of Icacina trichantha” (J Nat Prod, 2015).)
